Assay results collected from several papers.
Compare with care: the assays were run in different laboratories.
Target: Calcium/calmodulin-dependent protein kinase kinase 2 (CAMKK2, Homo sapiens, UniProt Q96RR4)

Compound	assay	setting	measurement	value
C1=C/COCc2cc(ccc2OCCN2CCCC2)Nc2nccc(n2)-c2cccc(c2)COC/1	binding	0.1 µM	remaining binding	68%
Cc1cc(O)c(-c2ccc([C@@H](C)CN(C)C)cc2)c2c1[nH]c(=O)c1sccc12	enzyme activity, inhibitor	0.1 µM	inhibition	6.79%
C=CC(=O)N1CCC([C@@H]2CCNc3c(C(N)=O)c(-c4ccc(Oc5ccccc5)cc4)nn32)CC1	enzyme activity, inhibitor	1 µM	inhibition	12%
COc1ccc2[nH]c3c4[nH]c5ccc(OC)cc5c4c4c(c3c2c1)C(=O)NC4=O	binding	1 µM	remaining binding	74%
C#Cc1cc(-c2cc(Nc3nc(N[C@@H](C)c4ccc(F)cn4)ncc3Cl)n[nH]2)ccc1C=O	enzyme activity, inhibitor	0.2 µM	inhibition	57.9%
CCCCC(=O)Nc1ccc(-c2ccc3ncn(CCC)c(=O)c3c2)cn1	binding, competition with immobilised ligand	0.5 µM	remaining binding	100%
Cc1ccc(NC(=O)c2ccnc(C(F)(F)F)c2)cc1-c1cc(OCCO)nc(N2CCOCC2)c1	binding	1 µM	remaining binding	98%
C=CC(=O)N1CCC[C@@H](n2nc(-c3ccc(Oc4ccccc4)cc3)c3c(N)ncnc32)C1	enzyme activity, inhibitor	1 µM	inhibition	4%
